What was measured:
[1] = tested on: Human immunodeficiency virus 1; assay: Antiviral activity against HIV1 RES056 infected in human MT4 cells assessed as protection against virus-induced cytopathic effect incubated for 5 days by MTT assay; assay type: functional, organism-based; conditions: Human immunodeficiency virus 1, RES056, MT4, 120 h
Outline: (§1)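 MT-4 cells (exponentially growing, resuspended at 6 × 10⁵ cells/mL) were seeded onto serial five-fold compound dilutions and infected with 100–300 CCID₅₀ virus stock, or given medium only (mock). Viability was read by MTT at 540 and 690 nm five days after infection, using the median OD of three wells. EC₅₀ is 50% protection from viral cytopathicity. CC₅₀ is 50% loss of viability in mock-infected cells.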

[2] = tested on: Human immunodeficiency virus 1; assay: Antiviral activity against wild type HIV1 3B infected in human MT4 cells assessed as protection against virus-induced cytopathic effect incubated for 5 days by MTT assay; assay type: functional, organism-based; conditions: Human immunodeficiency virus 1, 3B, MT4, 120 h; outline: as §1
MT4 = assay: Cytotoxicity against mock-infected human MT4 cells assessed as reduction in cell viability measured after 5 days by MTT assay; assay type: functional; conditions: MT4, 120 h, time 5 day; outline: as §1
[3] = tested on: Human immunodeficiency virus 1; assay: Antiviral activity against HIV1 L1001 infected in human MT4 cells assessed as protection against virus-induced cytopathic effect incubated for 5 days by MTT assay; assay type: functional, organism-based; conditions: Human immunodeficiency virus 1, L1001, MT4, 120 h
Outline: (§2)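 MT-4 cells (exponentially growing, resuspended at 6 × 10⁵ cells/mL) exposed to serial five-fold compound dilutions, then infected with mutant HIV-1 stock at 100–300 CCID₅₀; mock-infected wells run in parallel for cytotoxicity. Viability read by MTT at 540 and 690 nm on day 5. Median OD of three wells used; EC₅₀ is the concentration giving 50% protection from viral cytopathicity.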

[4] = tested on: Human immunodeficiency virus 1; assay: Antiviral activity against HIV1 harboring reverse transcriptase K103N mutant infected in human MT4 cells assessed as protection against virus-induced cytopathic effect incubated for 5 days by MTT assay; assay type: functional, organism-based; conditions: Human immunodeficiency virus 1, MT4, 120 h; outline: as §2
[5] = tested on: Human immunodeficiency virus 1; assay: Antiviral activity against HIV1 harboring reverse transcriptase Y188L mutant infected in human MT4 cells assessed as protection against virus-induced cytopathic effect incubated for 5 days by MTT assay; assay type: functional, organism-based; conditions: Human immunodeficiency virus 1, MT4, 120 h; outline: as §2
[6] = tested on: Human immunodeficiency virus 1; assay: Antiviral activity against HIV1 harboring reverse transcriptase V106A/F227 mutant infected in human MT4 cells assessed as protection against virus-induced cytopathic effect incubated for 5 days by MTT assay; assay type: functional, organism-based; conditions: Human immunodeficiency virus 1, MT4, 120 h; outline: as §2
[7] = molecular target: Human immunodeficiency virus type 1 reverse transcriptase (Human immunodeficiency virus 1, UniProt Q72547); assay: Inhibition of wild type HIV1 Reverse transcriptase RNase H expressed in Escherichia coli using 5'-UUUUUUUUUAGGAUACAUAUGGUUAAAGU-3' oligonucleotide as substrate and DNA21P as primer in presence of [gamma32P]-ATP by PAGE analysis
Outline: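 Wild-type HIV-1 BH10 RT was expressed in E. coli and purified. RNase H activity was measured on a 31-nt RNA, 5′-³²P-labelled, annealed to a 21-nt DNA (31T/21P). Cleaved substrate was quantified without inhibitor (5% DMSO) and with compound over 0.2–100 µM. IC₅₀ values were taken from dose-response curves.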

[8] = tested on: Human immunodeficiency virus 1; assay: Antiviral activity against HIV1 harboring reverse transcriptase Y181C mutant infected in human MT4 cells assessed as protection against virus-induced cytopathic effect incubated for 5 days by MTT assay; assay type: functional, organism-based; conditions: Human immunodeficiency virus 1, MT4, 120 h; outline: as §2
[9] = tested on: Human immunodeficiency virus 1; assay: Antiviral activity against HIV1 harboring reverse transcriptase E138K mutant infected in human MT4 cells assessed as protection against virus-induced cytopathic effect incubated for 5 days by MTT assay; assay type: functional, organism-based; conditions: Human immunodeficiency virus 1, MT4, 120 h
[10] = tested on: Human immunodeficiency virus 2; assay: Antiviral activity against HIV2 ROD infected in human MT4 cells assessed as protection against virus-induced cytopathic effect incubated for 5 days by MTT assay; conditions: Human immunodeficiency virus 2, ISOLATE ROD, MT4, 120 h

## Cc1ccnc2c1NC(=O)c1cccnc1N2C1CC1 [NEVIRAPINE]
[1]
  EC50: > 15 µM
[2]
  EC50: 1.9 µM
MT4
  CC50: > 15 µM
[3]
  EC50: 0.7 µM
[4]
  EC50: 2.85 µM
[5]
  EC50: > 2.97 µM
[6]
  EC50: > 5.78 µM

## COC(=O)c1cc(NC(=O)c2cc3cc([N+](=O)[O-])c(O)c(O)c3oc2=O)ccc1O
[2]
  EC50: 3.94 µM
MT4
  CC50: > 300 µM
[7]
  IC50: 12.3 µM
[3]
  EC50: 16.5 µM
[4]
  EC50: 5.62 µM
[8]
  EC50: 22.4 µM
[5]
  EC50: 44.3 µM
[9]
  EC50: 22.5 µM
[6]
  EC50: 101 µM
[10]
  EC50: 169 µM
